Source: PubChem BioAssay
Rows were chosen to be rich in hits. Some 1.9% of all compounds tested hit in one or more screens of this group.
MsrA inhibitor: inhibitors of bovine MsrA. purified bovine MsrA, absorbance read-out. inhibition, % at 15.5 µM. 360,000 compounds, 0.75% hits. AID 651718; in the data active = inhibition above about 4.5%;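 also: 0% = vehicle wells with enzyme and 100% = reference inhibitor wells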
aDG glyco act: increases alpha dystroglycan glycosylation; Pro5-aDG cells, alpha-DG glycosylation AlphaScreen (IIH6); 0% Pro5, 100% B10-LARGE cell signal; activation, % at 10 µM; 360,000 compounds, 0.22% hits; AID 624168;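 active = activation of at least 8% versus controls, or a plate z-score of at least 8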;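 also: Pro5 are CHO cells carrying HIG-tagged alpha-DG that lacks glycosylation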
Vif inh: HIV Vif inhibition | HEK293T cells, Vif self-association by quenched fluorescence, imaging, 24 h | inhibition, % at 7.49 µM | 340,000 compounds, 0.35% hits; in the data active = inhibition above about 50%, passing the limit was not always enough
MsrA act: activates bovine MsrA enzyme; purified bovine MsrA, absorbance read-out; activation, % at 10.6 µM; 360,000 compounds, 0.3% hits; in the data active = activation above about 7.5%;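 also: 0% = vehicle and 100% = reference activator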
UCH37 DUB inh: blocks the human deubiquitinase UCH37; Q9Y5K5; purified proteasome/UCH37, Ub-AMC cleavage fluorescence; inhibition, % (test concentration not listed); 330,000 compounds, 0.33% hits; AID 588478;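 active = mean inhibition over replicate wells above about 20%, limit read from the data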;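 also: 0% = compound-free wells with enzyme and 100% = wells lacking proteasome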
Target sequence (Q9Y5K5 whole entry, looked up): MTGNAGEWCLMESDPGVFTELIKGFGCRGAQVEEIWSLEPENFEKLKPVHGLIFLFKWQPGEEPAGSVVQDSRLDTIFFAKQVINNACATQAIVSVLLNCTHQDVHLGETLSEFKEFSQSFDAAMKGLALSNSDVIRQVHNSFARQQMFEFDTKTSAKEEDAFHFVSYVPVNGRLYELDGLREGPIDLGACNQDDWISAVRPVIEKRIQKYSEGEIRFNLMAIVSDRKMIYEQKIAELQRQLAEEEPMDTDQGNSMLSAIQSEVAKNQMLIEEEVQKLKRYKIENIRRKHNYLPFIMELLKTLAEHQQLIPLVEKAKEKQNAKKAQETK
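Reagent: Ub-AMC substrate; assay system: Proteasome-associated human UCH37 deubiquitinase; controls: no-proteasome and no-compound wells; read-out: % inhibition of Ub-AMC cleavage fluorescence; timing: 30 min preincubation with enzyme, 25 min cleavage at room temperature; signal: AMC fluorescence from Ub-AMC cleavage, excitation 355 nm, emission 460 nm; buffer or medium: Tris-HCl pH 7.4 plus ovalbumin, ATP-MgCl2, DTT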
Glyco luc inh: N-linked glycosylation inhibition; D54 ERlucT glycosylation luciferase reporter, 24 h; percent of 100 nM tunicamycin response; reporter increase, % at 12.5 µM; 360,000 compounds, 0.23% hits;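 active = mean luciferase reporter signal, scaled so untreated is 0 and the glycosylation-blocking control 100, at or above a set limit in every replicate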;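 also: luciferase carries N-glycosylation sites so blocking glycosylation raises the light; 0% = median of neutral control wells and 100% = median of 100 nM tunicamycin wells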
An asterisk follows results filed as active; i = inactive; ? = inconclusive; · = not tested or not shown.

SMILES	MsrA inhibitor	aDG glyco act	Vif inh	MsrA act	UCH37 DUB inh	Glyco luc inh
C=CC[C@@H](CC(=O)NCCO)C(=O)N[C@@H](COC(=O)[C@@H](CC=C)CC(=O)OC(C)(C)C)Cc1c[nH]c2ccccc12	0.2	-0.1	-0.1	-0.7	22.9*	0.1
N#Cc1cc(Cl)c(N2CCOCC2)cc1C#N	2.1	0.0	9.3	-5.8	0.7	-0.5
CCOc1ccc(C(=O)c2nc3c(n2O)CCCC3)cc1	5.0*	-0.3	2.2	-12.3	9.0	-0.1
CNc1ccc(Br)cc(C(=O)/C=C/c2cccc(OC)c2OC)c1=O	1.9	-0.5	74.6*	-8.2	14.0	19.7
Cc1nc2ccc(C(=O)NCCc3c[nH]c4ccccc34)cn2c1N(C)C(=O)CCc1ccccc1	1.4	-0.1	54.0*	-4.1	·	-1.9
COc1ccc(C(=O)c2cc([N+](=O)[O-])ccc2N2CCOCC2)cc1	2.1	-0.2	?	-6.0	4.2	16.2
CCOC(=O)N1CCN(S(=O)(=O)c2ccc(C(=O)Nc3sc4c(c3C(=O)OC)CCN(C)C4)cc2)CC1	0.1	0.4	-10.0	2.4	-9.4	-13.1
c1cncc(-c2cn(C[C@H]3CC[C@@H]([C@@H]4CC[C@H](Cn5cc(-c6cccnc6)nn5)O4)O3)nn2)c1	1.8	-0.2	15.9	0.6	24.8*	2.3
CN(C)CCCNc1nc(-c2ccc(Cl)cc2)nc2ccccc12	6.0*	0.0	-5.0	-2.5	3.0	13.5
CCOC(=O)C1=C(COC(=O)c2ccc([N+](=O)[O-])o2)NC(=O)NC1C (stereo unspecified)	0.5	-0.2	9.8	-1.5	21.4*	7.6
C/C=C/c1ccc(OCCNCc2ccccc2)c(OC)c1	-0.8	0.1	70.0*	-8.9	2.7	-0.7
O=C(O)c1ccccc1NS(=O)(=O)c1ccc(N/N=C/c2cccc(O)c2O)c([N+](=O)[O-])c1	2.8	-0.1	-1.3	-5.3	·	-1.2
COc1ccc(NC(=O)COC(=O)CNC(=O)C2CCCCC2)cc1OC	-0.2	0.1	-11.4	-1.0	1.6	-0.9
CC1CCN(Cc2c(C(=O)N/N=C/c3cc(Cl)ccc3O)nnn2-c2nonc2N)CC1	-0.8	0.7	20.1	-6.7	·	-7.4
Cc1ccc(-c2cc(C(=O)NN=Cc3ccoc3)c3ccccc3n2)cc1	·	·	·	·	-3.3	·
CC1CCN(c2nc3nonc3nc2N2CCC(C)CC2)CC1	-1.0	0.4	-7.3	-0.9	4.0	-4.0
Cc1cccc(N(CC(=O)NN=Cc2cc([N+](=O)[O-])ccc2Cl)S(C)(=O)=O)c1C	·	·	·	·	2.3	·
O=C(Cn1cnc([N+](=O)[O-])n1)NN=Cc1cc(Cl)ccc1O	·	·	·	·	4.1	·
Cc1ccc(/C=N/n2c(C)n[nH]c2=S)o1	4.6*	0.0	2.6	0.0	·	2.3
COc1ccc(Nc2c3ccccc3nc3ccccc23)cc1	0.8	0.3	-2.0	-4.3	-0.3	41.9*
CC(=O)Nc1nc(C)c(-c2csc(Nc3ccc(O)cc3)n2)s1	·	-0.1	60.8*	-12.2	-19.8	-14.3
COc1ccc(C2=NOC(C)(c3nnc(Cc4ccccc4)o3)C2)cc1 (stereo unspecified)	-0.8	-0.1	1.0	-9.5	29.2*	0.7
O=C(NCC(F)(F)F)[C@H]1O[C@@H](n2ccc(=O)[nH]c2=O)[C@H](O)[C@@H]1O	-0.4	-0.3	-2.7	-1.0	·	3.9
Cc1cc2nc3ccc(=[N+](C)C)cc-3sc2cc1N	·	36.5*	-17.9	18.8*	9.9	-19.9
Cc1ccc(OCc2ccc(C(=O)NN)o2)c([N+](=O)[O-])c1	0.5	-0.2	-0.7	-1.6	5.9	-0.5
O=C(NN=Cc1ccc(O)c(O)c1)c1ccc(CSc2cccc3cccnc23)cc1	·	·	·	·	-16.5	·
O=C(Nc1ccccc1O)c1ccc(NS(=O)(=O)c2cccc3cccnc23)cc1	0.7	-0.3	-0.8	0.6	·	83.4*
CCCNC(=O)c1cc(-c2ccco2)on1	0.6	-0.5	-5.3	-4.0	0.9	81.2*
CCCN(CCC)CCCNC(=O)CC(C(=O)N1CCc2ccccc21)n1ccnc1 (stereo unspecified)	-0.8	-0.1	·	-0.8	2.9	0.8
